Source: publication PMC3475189 (Environmental science & technology, 2012)

Assays:
[1] = Tissue levels of PCB 95 and OH-PCB metabolites by GC-ECD; format: in vivo, female C57Bl/6 mice; conditions: for levels in adipose and brain samples: detection limits 11 to 16 ng/g tissue; for concentration at 24 h: female, C57Bl/6, mouse, brain
[2] = cited from earlier work
[3] = Enantiomeric fractions in tissues by enantioselective GC; format: in vivo, female C57Bl/6 mice
Method in brief: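 Extracts of blood, brain, liver and adipose came from mice given 0.1, 1.0 or 6.0 mg/kg/day orally in peanut butter for 39 days and sacrificed 24 h after the last dose. Enantioselective GC-ECD used Chirasil Dex, BGB-172 or ChiralDex B-DM columns: 35 to 140 °C held 420 min, then 200 °C; injector and detector 250 °C; helium 3 mL/min. EF = A1/(A1+A2), E1 being the first-eluting atropisomer; mean ± SD.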

General toxicity = format: in vivo, female C57Bl/6 mice; conditions: 0.1, 1 or 6 mg/kg b.w./day oral for 39 days, any dose level
Method in brief: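 Seven-week-old female C57Bl/6 mice, housed singly on a 12 h reverse light cycle, were acclimated 7 days. They then took the test compound in peanut butter daily at 0.1, 1.0 or 6.0 mg/kg/day for 39 days, with the amount adjusted to daily body weight; vehicle controls received peanut butter only. Body weights were recorded daily and analysed by two-way repeated measures ANOVA.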

CYP1A2 mRNA = test: Hepatic CYP1A2 mRNA level by qPCR; format: in vivo, female C57Bl/6 mice; conditions: liver, 39 days oral
CYP3A11 mRNA = test: Hepatic CYP3A11 mRNA level by qPCR; format: in vivo, female C57Bl/6 mice; conditions: liver, high dose 6 mg/kg b.w./day, 39 days oral
CYP2B10 mRNA = test: Hepatic CYP2B10 mRNA level by qPCR; format: in vivo, female C57Bl/6 mice; conditions: liver, low dose 0.1 mg/kg b.w./day, 39 days oral
CYP2S1 mRNA = test: Hepatic CYP2S1 mRNA level by qPCR; format: in vivo, female C57Bl/6 mice; conditions: liver, all doses, 39 days oral
[4] = test system: P450 mRNA (CYP1A2, CYP3A11, CYP2B10, CYP2S1); test: Brain P450 mRNA levels by qPCR; format: in vivo, female C57Bl/6 mice; conditions: 39 days oral

With `COc1c(Cl)cc(Cl)c(-c2cc(Cl)ccc2Cl)c1Cl` [3-103, 3 Methoxy 2,2′,4,5′,6-pentachlorobiphenyl] the “levels in adipose and brain samples” value [1] was “below their respective detection limits”.

With `COc1c(Cl)c(Cl)c(-c2cc(Cl)ccc2Cl)c(Cl)c1OC` [4,5-95, 4,5-dimethoxy-2,2′,3,5′,6-pentachlorobiphenyl] the “levels in adipose and brain samples” value [1] was “below their respective detection limits”.

For `Oc1cc(Cl)c(-c2cc(Cl)ccc2Cl)c(Cl)c1Cl` [4-95, 2,2′,3,5′,6-pentachlorobiphenyl-4-ol], the “levels in adipose and brain samples” value [1] was “below their respective detection limits” and the level in liver ([1]; liver, low dose treatment group) was “below the detection limit”.

In the case of `Oc1c(Cl)cc(-c2ccc(Cl)c(Cl)c2)c(Cl)c1Cl` [4-107, 2,3,3′,4′,5-pentachlorobiphenyl-4-ol], the “level in fetal brains” value ([2]; fetal brain after oral administration of 4-107 to pregnant Wistar rats) is listed as ~ 1 μg/g tissue and the “level in post-weanling rats” value ([2]; post-weanling rats) is listed as “below detection”.

For `Oc1cc(Cl)c(Cl)c(-c2cc(Cl)ccc2Cl)c1Cl` [5-95, 2,2′,3,5′,6-pentachlorobiphenyl-5-ol], the “levels in adipose and brain samples” value [1] was “below their respective detection limits”, the enriched atropisomer ([3]; liver, high dose treatment group) was “E1-5-95 was enriched” and the enantiomeric enrichment ([3]; liver, medium dose treatment group) was “no consistent enantiomeric enrichment”.

In the case of `Clc1ccc(Cl)c(-c2c(Cl)ccc(Cl)c2Cl)c1` [PCB 95, 2,2′,3,5′,6-pentachlorobiphenyl], the “effect on final body weight, growth rate or other signs of general toxicity” value (General toxicity) is reported as “no effect”, the “CYP1A2 transcript levels relative to control” value (CYP1A2 mRNA; high dose 6 mg/kg b.w./day) is reported as “not changed” and the “induction of CYP1A2 mRNA compared to control” value (CYP1A2 mRNA; low dose 0.1 mg/kg b.w./day) is reported as 1.9 fold. For the same molecule, the “hepatic CYP3A11 levels compared to control” value (CYP3A11 mRNA) was “no change”, the “CYP2B10 mRNA levels compared to control” value (CYP2B10 mRNA) was “no change” and the “hepatic CYP2S1 mRNA levels” value (CYP2S1 mRNA) was “not affected”. The “brain P450 mRNA levels” value [4] was “not affected”, the concentration at 24 h ([1]; oral, 6 mg/kg/day) was 360 ng/g and the concentration at 24 h ([1]; po) was 37 to 360 ng/g. For the same molecule, the “increase in adipose levels of PCB 95” value ([1]; low to medium dose (10-fold increase in dose)) was 10 fold, the “average EF value across treatment groups” value ([3]; adipose, EF = A1/(A1+A2)) was “≈ 0.19” and the enriched atropisomer ([3]; blood, brain, liver and adipose, all three treatment groups) was “E2-PCB 95 was enriched”. The “average EF across treatment groups” value ([3]; liver and blood, EF = A1/(A1+A2)) was “approximately 0.10”.
